pIC50: −log10 of the molar value. Values after ≈ are worked out from the molar mass of the structure shown. Active and inactive are the calls of the source. The rule behind the calls is not given here.
Legend:
A-431 [1] = test: Growth inhibition of human A-431 cells measured after 48 hrs by SRB assay; format: functional, cell-based
Summary of the method: (§1)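 SRB assay. Cells seeded at 3×10^3 per well and attached 24 h, then exposed for 48 h to 12.5, 25, 50 and 62.5 µg/mL in triplicate wells, with 1% v/v DMSO vehicle. Cells fixed in 20% TCA, stained with 0.4% SRB and read at 570 nm. Survival fraction = OD treated/OD control, and IC50 taken from a sigmoidal dose-response fit.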

MDA-MB-468 [2] = test: Induction of apoptosis in human MDA-MB-468 cells assessed as upregulation of caspase-7 expression measured after 1 hr by ELISA relative to control; format: functional
Summary of the method: (§2)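 Sandwich ELISA with wells precoated with capture antibody. Samples and standards (7-point curve) incubated 1 h at 37 °C, then biotin detection antibody 1 h at 37 °C, then avidin-HRP 30 min at 37 °C, with washes between steps. TMB added for 10-20 min at 37 °C in the dark, stopped with sulphuric acid and read at 450 nm. Duplicate readings averaged and zero standard subtracted.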

DNA topoisomerase 2-beta [3] = target: T1, DNA topoisomerase 2-beta (Homo sapiens, UniProt Q02880); test: Inhibition of human topoisomerase IIB-mediated DNA fragmentation
HepG2 = test: Growth inhibition of human HepG2 cells at 100 ug/ml measured after 48 hrs by SRB assay relative to control; format: functional; conditions: dose 100.0 µg/ml, pooled result: one value given for 15 cell lines, strains, targets or settings
Summary of the method: (§3)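 SRB screen on fifteen human cancer lines. Cells seeded at 3×10^3 per well and left 24 h to attach. A single concentration of 100 µg/mL was tested in triplicate wells for 48 h, with 1% v/v DMSO as vehicle control. Cells fixed in 20% TCA, stained with 0.4% SRB and read at 570 nm. Survival fraction = OD treated/OD control.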

MDA-MB-468 [4] = test: Induction of apoptosis in human MDA-MB-468 cells assessed as down regulation of MMP2 expression measured after 1 hr by ELISA relative to control; format: functional; summary of the method: as §2
HeLa [5] = test: Growth inhibition of human HeLa cells measured after 48 hrs by SRB assay; format: functional, cell-based; summary of the method: as §1
Tubulin = test: Inhibition of [3H]-colchicine binding to biotinylated-tubulin (unknown origin) measured after 45 mins by scintillation counting analysis; format: protein-complex assay, Homo sapiens
Summary of the method: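 Scintillation proximity assay run at 37 °C. Incubated 45 min at 37 °C, then the plate was read and percent inhibition calculated from raw counts.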

HEp-2 = test: Growth inhibition of human HEp-2 cells at 100 ug/ml measured after 48 hrs by SRB assay relative to control; format: functional; conditions: dose 100.0 µg/ml, pooled result: one value given for 15 cell lines, strains, targets or settings; summary of the method: as §3
MDA-MB-468 [6] = test: Induction of apoptosis in human MDA-MB-468 cells assessed as upregulation of caspase-3 expression measured after 1 hr by ELISA relative to control; format: functional; summary of the method: as §2
A-431 [7] = test: Growth inhibition of human A-431 cells at 100 ug/ml measured after 48 hrs by SRB assay relative to control; format: functional; conditions: dose 100.0 µg/ml, pooled result: one value given for 15 cell lines, strains, targets or settings; summary of the method: as §3
DNA topoisomerase 2-beta [8] = target: T1, DNA topoisomerase 2-beta; test: Inhibition of human topoisomerase IIB by sandwich ELISA
PC-3 [9] = test: Growth inhibition of human PC-3 cells measured after 48 hrs by SRB assay; format: functional, cell-based; summary of the method: as §1
MDA-MB-468 [10] = test: Cell cycle analysis in human MDA-MB-468 cells assessed as accumulation of cells at G2-M phase at 3.1 uM measured after 48 hrs by propidium iodide staining based flow cytometry (reference value: 0.27%); format: functional
Summary of the method: (§4)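 MDA-MB-468 cells, 2 x 10^5 per well in medium with 10% FBS, grown 24 h at 37 °C, 5% CO₂. Then exposed to 3.1 μM in 1% v/v DMSO for 48 h, washed in cold PBS and fixed in ice-cold 70% ethanol. Stained with PI for 15 min at 37 °C and read by flow cytometry.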

NCI-H1299 = test: Growth inhibition of human NCI-H1299 cells at 100 ug/ml measured after 48 hrs by SRB assay relative to control; format: functional; conditions: dose 100.0 µg/ml, pooled result: one value given for 15 cell lines, strains, targets or settings; summary of the method: as §3
MDA-MB-468 [11] = test: Induction of apoptosis in human MDA-MB-468 cells assessed as down regulation of BCL-2 expression measured after 1 hr by ELISA relative to control; format: functional; summary of the method: as §2
HNO 97 cell line = test: Growth inhibition of human HNO 97 cells at 100 ug/ml measured after 48 hrs by SRB assay relative to control; format: functional; conditions: dose 100.0 µg/ml, pooled result: one value given for 15 cell lines, strains, targets or settings; summary of the method: as §3
MDA-MB-468 [12] = test: Induction of apoptosis in human MDA-MB-468 cells assessed as upregulation of p53 expression measured after 1 hr by ELISA relative to control; format: functional; summary of the method: as §2
MDA-MB-468 [13] = test: Cell cycle analysis in human MDA-MB-468 cells assessed as accumulation of cells at S phase at 3.1 uM measured after 48 hrs by propidium iodide staining based flow cytometry (reference value: 15.3%); format: functional; summary of the method: as §4
FaDu [14] = test: Growth inhibition of human FaDu cells at 100 ug/ml measured after 48 hrs by SRB assay relative to control; format: functional; conditions: dose 100.0 µg/ml, pooled result: one value given for 15 cell lines, strains, targets or settings; summary of the method: as §3
MDA-MB-468 [15] = test: Growth inhibition of human MDA-MB-468 cells measured after 48 hrs by SRB assay; format: functional, cell-based; conditions: MDA-MB-468, 48 h; summary of the method: as §1
MDA-MB-468 [16] = test: Induction of apoptosis in human MDA-MB-468 cells assessed as upregulation of caspase-8 expression measured after 1 hr by ELISA relative to control; format: functional; summary of the method: as §2
A-375 = test: Growth inhibition of human A-375 cells at 100 ug/ml measured after 48 hrs by SRB assay relative to control; format: functional; conditions: dose 100.0 µg/ml, pooled result: one value given for 15 cell lines, strains, targets or settings; summary of the method: as §3
MDA-MB-468 [17] = test: Induction of apoptosis in human MDA-MB-468 cells assessed as upregulation of caspase-9 expression measured after 1 hr by ELISA relative to control; format: functional; summary of the method: as §2
MDA-MB-468 [18] = test: Induction of apoptosis in human MDA-MB-468 cells assessed as down regulation of MMP9 expression measured after 1 hr by ELISA relative to control; format: functional; summary of the method: as §2
Caco-2 = test: Growth inhibition of human Caco-2 cells at 100 ug/ml measured after 48 hrs by SRB assay relative to control; format: functional; conditions: dose 100.0 µg/ml, pooled result: one value given for 15 cell lines, strains, targets or settings; summary of the method: as §3
MCF7 = test: Growth inhibition of human MCF7 cells at 100 ug/ml measured after 48 hrs by SRB assay relative to control; format: functional; conditions: dose 100.0 µg/ml, pooled result: one value given for 15 cell lines, strains, targets or settings; summary of the method: as §3
A549 = test: Growth inhibition of human A549 cells at 100 ug/ml measured after 48 hrs by SRB assay relative to control; format: functional; conditions: dose 100.0 µg/ml, pooled result: one value given for 15 cell lines, strains, targets or settings; summary of the method: as §3
FaDu [19] = test: Growth inhibition of human FaDu cells measured after 48 hrs by SRB assay; format: functional, cell-based; summary of the method: as §1
HCT-116 = test: Growth inhibition of human HCT-116 cells at 100 ug/ml measured after 48 hrs by SRB assay relative to control; format: functional; conditions: dose 100.0 µg/ml, pooled result: one value given for 15 cell lines, strains, targets or settings; summary of the method: as §3
PC-3 [20] = test: Growth inhibition of human PC-3 cells at 100 ug/ml measured after 48 hrs by SRB assay relative to control; format: functional; conditions: dose 100.0 µg/ml, pooled result: one value given for 15 cell lines, strains, targets or settings; summary of the method: as §3
MDA-MB-468 [21] = test: Induction of apoptosis in human MDA-MB-468 cells assessed as upregulation of Bax expression measured after 1 hr by ELISA relative to control; format: functional; summary of the method: as §2
HN = test: Growth inhibition of human HN cells at 100 ug/ml measured after 48 hrs by SRB assay relative to control; format: functional; conditions: dose 100.0 µg/ml, pooled result: one value given for 15 cell lines, strains, targets or settings; summary of the method: as §3
MDA-MB-468 [22] = test: Cell cycle analysis in human MDA-MB-468 cells assessed as accumulation of cells at G0-G1 phase at 3.1 uM measured after 48 hrs by propidium iodide staining based flow cytometry (reference value: 84.43%); format: functional; summary of the method: as §4
MDA-MB-468 [23] = test: Growth inhibition of human MDA-MB-468 cells at 100 ug/ml measured after 48 hrs by SRB assay relative to control; format: functional; conditions: dose 100.0 µg/ml, pooled result: one value given for 15 cell lines, strains, targets or settings; summary of the method: as §3
HeLa [24] = test: Growth inhibition of human HeLa cells at 100 ug/ml measured after 48 hrs by SRB assay relative to control; format: functional; conditions: dose 100.0 µg/ml, pooled result: one value given for 15 cell lines, strains, targets or settings; summary of the method: as §3

T1 sequence (Q02880 whole entry, the tested form may be a part): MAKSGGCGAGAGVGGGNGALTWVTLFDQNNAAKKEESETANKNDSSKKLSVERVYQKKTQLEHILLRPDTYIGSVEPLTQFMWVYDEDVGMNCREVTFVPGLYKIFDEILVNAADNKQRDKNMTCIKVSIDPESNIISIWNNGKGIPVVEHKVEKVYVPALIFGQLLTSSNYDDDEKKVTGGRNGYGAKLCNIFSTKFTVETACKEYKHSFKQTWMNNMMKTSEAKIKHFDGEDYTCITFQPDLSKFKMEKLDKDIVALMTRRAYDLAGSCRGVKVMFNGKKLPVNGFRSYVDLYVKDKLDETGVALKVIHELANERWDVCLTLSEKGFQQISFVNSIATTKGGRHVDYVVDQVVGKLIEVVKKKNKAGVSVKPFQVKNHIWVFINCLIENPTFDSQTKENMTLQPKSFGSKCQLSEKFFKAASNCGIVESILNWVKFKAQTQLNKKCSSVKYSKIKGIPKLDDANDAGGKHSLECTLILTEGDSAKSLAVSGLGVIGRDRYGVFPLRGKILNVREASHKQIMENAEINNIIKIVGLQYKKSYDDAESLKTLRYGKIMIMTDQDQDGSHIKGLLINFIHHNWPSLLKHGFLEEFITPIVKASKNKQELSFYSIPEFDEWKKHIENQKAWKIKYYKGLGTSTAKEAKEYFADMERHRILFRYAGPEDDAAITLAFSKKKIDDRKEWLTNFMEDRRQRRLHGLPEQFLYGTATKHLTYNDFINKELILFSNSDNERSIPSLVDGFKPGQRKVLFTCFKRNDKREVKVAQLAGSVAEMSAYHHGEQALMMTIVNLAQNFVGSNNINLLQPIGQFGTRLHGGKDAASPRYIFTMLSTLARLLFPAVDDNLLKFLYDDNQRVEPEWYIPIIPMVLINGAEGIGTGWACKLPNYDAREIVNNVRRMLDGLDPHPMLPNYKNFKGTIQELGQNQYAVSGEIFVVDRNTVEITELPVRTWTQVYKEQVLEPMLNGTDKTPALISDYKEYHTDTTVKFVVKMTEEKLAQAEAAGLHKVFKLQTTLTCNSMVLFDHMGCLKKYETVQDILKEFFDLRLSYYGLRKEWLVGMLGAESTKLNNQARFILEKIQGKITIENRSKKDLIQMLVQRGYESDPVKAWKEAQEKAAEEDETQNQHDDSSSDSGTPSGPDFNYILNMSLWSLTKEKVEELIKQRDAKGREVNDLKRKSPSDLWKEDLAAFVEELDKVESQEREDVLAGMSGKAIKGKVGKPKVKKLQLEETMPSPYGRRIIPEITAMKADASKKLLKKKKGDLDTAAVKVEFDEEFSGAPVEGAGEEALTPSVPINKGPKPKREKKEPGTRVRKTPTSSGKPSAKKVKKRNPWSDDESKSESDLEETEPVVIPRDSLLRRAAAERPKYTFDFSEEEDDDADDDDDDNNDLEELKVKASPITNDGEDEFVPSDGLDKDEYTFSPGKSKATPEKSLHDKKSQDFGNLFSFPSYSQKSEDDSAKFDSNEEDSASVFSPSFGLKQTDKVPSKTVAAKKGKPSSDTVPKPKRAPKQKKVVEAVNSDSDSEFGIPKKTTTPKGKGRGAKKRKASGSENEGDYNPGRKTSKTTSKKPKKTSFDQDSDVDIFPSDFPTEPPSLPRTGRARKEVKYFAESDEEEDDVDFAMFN

Compound: Cc1nnc(S)n(N2C(=O)c3c(Br)c(Br)c(Br)c(Br)c3C2=O)c1=O
- growth inhibition (GI) (A-431 [1]): Active
- fold change (FC) (MDA-MB-468 [2]): 2.44
- inhibition (DNA topoisomerase 2-beta [3]): Active
- growth inhibition (GI) (HepG2): Active
- fold change (FC) (MDA-MB-468 [4]): 1.9
- growth inhibition (GI) (HeLa [5]): Active
- pIC50 (Tubulin): 5.50
- growth inhibition (GI) (HEp-2): Active
- fold change (FC) (MDA-MB-468 [6]): 3.42
- growth inhibition (GI) (A-431 [7]): Active
- pIC50 (DNA topoisomerase 2-beta [8]): 4.58
- growth inhibition (GI) (PC-3 [9]): Active
- Activity (MDA-MB-468 [10]): 2.29%
- growth inhibition (GI) (NCI-H1299): Active
- fold change (FC) (MDA-MB-468 [11]): 1.81
- growth inhibition (GI) (HNO 97 cell line): Active
- fold change (FC) (MDA-MB-468 [12]): 3.61
- Activity (MDA-MB-468 [13]): 9.04%
- growth inhibition (GI) (FaDu [14]): Active
- IC50 (MDA-MB-468 [15]): 6.7 µg/mL (≈ 11.1 µM)
- fold change (FC) (MDA-MB-468 [16]): 2.33
- growth inhibition (GI) (A-375): Active
- fold change (FC) (MDA-MB-468 [17]): 3.72
- fold change (FC) (MDA-MB-468 [18]): 2.29
- growth inhibition (GI) (Caco-2): Active
- growth inhibition (GI) (MCF7): Active
- growth inhibition (GI) (A549): Active
- growth inhibition (GI) (FaDu [19]): Active
- growth inhibition (GI) (HCT-116): Active
- growth inhibition (GI) (PC-3 [20]): Active
- fold change (FC) (MDA-MB-468 [21]): 2.44
- growth inhibition (GI) (HN): Active
- Activity (MDA-MB-468 [22]): 88.67%
- growth inhibition (GI) (MDA-MB-468 [23]): Active
- growth inhibition (GI) (HeLa [24]): Active
